ChEMBL document CHEMBL4393724, “Betulin-1,4-quinone hybrids: Synthesis, anticancer activity and molecular docking study with NQO1 enzyme” (Eur J Med Chem, 2019)
pIC50: −log10 of the molar value. Active and inactive are the calls of the source. The rule behind the calls is not given here.

Columns and labels:
SNB-19 = test: Antiproliferative activity against human SNB19 cells assessed as reduction in cell viability incubated for 72 hrs by WST1 assay; assay type: functional, cell-based
COLO-829 = test: Antiproliferative activity against human COLO829 cells assessed as reduction in cell viability incubated for 72 hrs by WST1 assay; assay type: functional, cell-based; details: Homo sapiens, COLO-829, 72 h; read-out: IC50
C32 [1] = test: Antiproliferative activity against human C32 cells assessed as reduction in cell viability incubated for 72 hrs by WST1 assay; assay type: functional, cell-based; details: Homo sapiens, C32, 72 h; read-out: IC50
Outline: (§1)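 Cells held at 37 °C under 5% CO2 and seeded at 5 × 10^4 cells/well in DMEM with 10% FCS plus streptomycin and penicillin. Compounds were dissolved in DMSO and exposed for 72 h. WST-1 formazan was read at 450 nm. IC50 was derived from the mean ± SD of at least three independent experiments run in triplicate. Cisplatin served as reference.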

MCF7 [2] = test: Antiproliferative activity against human MCF7 cells assessed as reduction in cell viability incubated for 72 hrs by WST1 assay; assay type: functional, cell-based; details: Homo sapiens, MCF7, 72 h; read-out: IC50; outline: as §1
T47D = test: Antiproliferative activity against human T47D cells assessed as reduction in cell viability incubated for 72 hrs by WST1 assay; assay type: functional, cell-based; details: Homo sapiens, T47D, 72 h; read-out: IC50
MDA-MB-231 = test: Antiproliferative activity against human MDA-MB-231 cells assessed as reduction in cell viability incubated for 72 hrs by WST1 assay; assay type: functional, cell-based
A549 [3] = test: Antiproliferative activity against human A549 cells assessed as reduction in cell viability incubated for 72 hrs by WST1 assay; assay type: functional, cell-based; details: Homo sapiens, A549, 72 h; read-out: IC50; outline: as §1
[4] = target: NAD(P)H dehydrogenase [quinone] 1 (Homo sapiens) (UniProt P15559); test: Inhibition of NQO1 in human A549 cells assessed as decrease in of histone H3 expression at 0.5 times of IC50 incubated for 24 hrs by RT-PCR; assay type: cell-based
Outline: (§2)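 Cultured cells were exposed for 24 h to compound at half its IC50. Transcription of H3, TP53, CDKN1A, BAX and BCL-2 was quantified by real-time RT-qPCR with SYBR Green as mRNA copy numbers and compared with untreated control. The BAX/BCL-2 ratio was calculated from the mRNA copies.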

[5] = target: NAD(P)H dehydrogenase [quinone] 1 (Homo sapiens) (UniProt P15559); test: Inhibition of NQO1 in human MCF7 cells assessed as decrease in histone H3 expression at 0.5 times of IC50 incubated for 24 hrs by RT-PCR; assay type: cell-based; outline: as §2
[6] = target: NAD(P)H dehydrogenase [quinone] 1 (Homo sapiens) (UniProt P15559); test: Inhibition of NQO1 in human C32 cells assessed as decrease in histone H3 expression at 0.5 times of IC50 incubated for 24 hrs by RT-PCR; assay type: cell-based; outline: as §2
[7] = target: NAD(P)H dehydrogenase [quinone] 1 (Homo sapiens) (UniProt P15559); test: Inhibition of NQO1 in human A549 cells assessed as increase in TP53 expression at 0.5 times of IC50 incubated for 24 hrs by RT-PCR; assay type: cell-based; outline: as §2
[8] = target: NAD(P)H dehydrogenase [quinone] 1 (Homo sapiens) (UniProt P15559); test: Inhibition of NQO1 in human MCF7 cells assessed as increase in TP53 expression at 0.5 times of IC50 incubated for 24 hrs by RT-PCR; assay type: cell-based; outline: as §2
[9] = target: NAD(P)H dehydrogenase [quinone] 1 (Homo sapiens) (UniProt P15559); test: Inhibition of NQO1 in human C32 cells assessed as increase in TP53 expression at 0.5 times of IC50 incubated for 24 hrs by RT-PCR; assay type: cell-based; outline: as §2
[10] = target: NAD(P)H dehydrogenase [quinone] 1 (Homo sapiens) (UniProt P15559); test: Inhibition of NQO1 in human A549 cells assessed as increase in CDKN1A expression at 0.5 times of IC50 incubated for 24 hrs by RT-PCR; assay type: cell-based; outline: as §2
[11] = target: NAD(P)H dehydrogenase [quinone] 1 (Homo sapiens) (UniProt P15559); test: Inhibition of NQO1 in human MCF7 cells assessed as increase in CDKN1A expression at 0.5 times of IC50 incubated for 24 hrs by RT-PCR; assay type: cell-based; outline: as §2
[12] = target: NAD(P)H dehydrogenase [quinone] 1 (Homo sapiens) (UniProt P15559); test: Inhibition of NQO1 in human C32 cells assessed as increase in CDKN1A expression at 0.5 times of IC50 incubated for 24 hrs by RT-PCR; assay type: cell-based; outline: as §2
[13] = target: NAD(P)H dehydrogenase [quinone] 1 (Homo sapiens) (UniProt P15559); test: Inhibition of NQO1 in human A549 cells assessed as increase in BAX expression at 0.5 times of IC50 incubated for 24 hrs by RT-PCR; assay type: cell-based; outline: as §2
[14] = target: NAD(P)H dehydrogenase [quinone] 1 (Homo sapiens) (UniProt P15559); test: Inhibition of NQO1 in human MCF7 cells assessed as increase in BAX expression at 0.5 times of IC50 incubated for 24 hrs by RT-PCR; assay type: cell-based; outline: as §2
[15] = target: NAD(P)H dehydrogenase [quinone] 1 (Homo sapiens) (UniProt P15559); test: Inhibition of NQO1 in human C32 cells assessed as increase in BAX expression at 0.5 times of IC50 incubated for 24 hrs by RT-PCR; assay type: cell-based; outline: as §2
[16] = target: NAD(P)H dehydrogenase [quinone] 1 (Homo sapiens) (UniProt P15559); test: Inhibition of NQO1 in human A549 cells assessed as effect on Bcl2 expression at 0.5 times of IC50 incubated for 24 hrs by RT-PCR; assay type: cell-based; outline: as §2
[17] = target: NAD(P)H dehydrogenase [quinone] 1 (Homo sapiens) (UniProt P15559); test: Inhibition of NQO1 in human MCF7 cells assessed as effect on Bcl2 expression at 0.5 times of IC50 incubated for 24 hrs by RT-PCR; assay type: cell-based; outline: as §2
[18] = target: NAD(P)H dehydrogenase [quinone] 1 (Homo sapiens) (UniProt P15559); test: Inhibition of NQO1 in human C32 cells assessed as effect on Bcl2 expression at 0.5 times of IC50 incubated for 24 hrs by RT-PCR; assay type: cell-based; outline: as §2
A549 [19] = test: Induction of apoptosis in human A549 cells assessed as increase in BAX/Bcl2 expression at 0.5 times of IC50 incubated for 24 hrs by RT-PCR; assay type: functional, cell-based; outline: as §2
MCF7 [20] = test: Induction of apoptosis in human MCF7 cells assessed as increase in BAX/Bcl2 expression at 0.5 times of IC50 incubated for 24 hrs by RT-PCR; assay type: functional, cell-based; outline: as §2
C32 [21] = test: Induction of apoptosis in human C32 cells assessed as increase in BAX/Bcl2 expression at 0.5 times of IC50 incubated for 24 hrs by RT-PCR relative to control; assay type: functional; outline: as §2
[22] = target: NAD(P)H dehydrogenase [quinone] 1 (Homo sapiens) (UniProt P15559); test: Inhibition of NQO1 in human C32 cells assessed as decrease in Bcl2 expression at 0.5 times of IC50 incubated for 24 hrs by RT-PCR; assay type: cell-based; outline: as §2
[23] = target: NAD(P)H dehydrogenase [quinone] 1 (Homo sapiens) (UniProt P15559); test: Inhibition of NQO1 in human A549 cells assessed as decrease in Bcl2 expression at 0.5 times of IC50 incubated for 24 hrs by RT-PCR; assay type: cell-based; outline: as §2

NAD(P)H dehydrogenase [quinone] 1 (Homo sapiens), sequence (P15559 whole entry): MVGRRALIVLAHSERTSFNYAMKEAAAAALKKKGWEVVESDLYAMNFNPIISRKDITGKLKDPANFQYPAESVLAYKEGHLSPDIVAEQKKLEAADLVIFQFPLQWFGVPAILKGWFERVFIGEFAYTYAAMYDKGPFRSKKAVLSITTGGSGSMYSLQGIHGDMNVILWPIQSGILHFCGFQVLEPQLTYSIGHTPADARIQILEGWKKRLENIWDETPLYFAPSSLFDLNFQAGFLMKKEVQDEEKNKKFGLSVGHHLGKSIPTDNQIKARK

pIC50 (COLO-829) | pIC50 (MCF7 [2]) | pIC50 (T47D) | pIC50 (A549 [3]) | Activity [4] | Activity [5] | Activity [6] | Activity [7] | Activity [8] | Activity [9] | Activity [10] | Activity [11] | Activity [12] | Activity [13] | Activity [14] | Activity [15] | Activity [17] | Compound | pIC50 (C32 [1]) | Activity (A549 [19]) | Activity (MCF7 [20]) | other results
6.89 | 5.06 | 4.91 | 6.11 | Active | Active | Active | Active | Active | Active | Active | Active | Active | Active | Active | Active | inactive | C=C(C)[C@@H]1CC[C@]2(COC(C)=O)CC[C@]3(C)[C@H](CC[C@@H]4[C@@]5(C)CC[C@H](OC6=C(Cl)C(=O)c7ccccc7C6=O)C(C)(C)[C@@H]5CC[C@]43C)[C@@H]12 | 5.76 | Active | Active | pIC50 (SNB-19; Homo sapiens, SNB-19, 72 h, read-out: IC50): 5.12; IC50 (MDA-MB-231; mda-mb-231): Not Active; Activity [16]: inactive; Activity [18]: inactive; Ratio (C32 [21]): 4 - 5
5.33 | 5.80 | 4.95 | 6.23 | Active | Active | Active | Active | Active | Active | Active | Active | Active | Active | Active | Active | inactive | C=C(C)[C@@H]1CC[C@]2(COC(C)=O)CC[C@]3(C)[C@H](CC[C@@H]4[C@@]5(C)CC[C@H](OC6=C(Cl)C(=O)c7ccc(C)nc7C6=O)C(C)(C)[C@@H]5CC[C@]43C)[C@@H]12 | 5.19 | Active | Active | IC50 (SNB-19; snb-19): Not Active; pIC50 (MDA-MB-231; Homo sapiens, MDA-MB-231, 72 h, read-out: IC50): 6.05; Activity [22]: Active; Activity [23]: Active; Ratio (C32 [21]): 4 - 5
